# Measurements as given in PubChem BioAssay.
# Activity calls are given as the source filed them.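 The calls were made as follows, unless noted: active = viability at or below 10% of carrier control in both of two separate runs; inconclusive = viability at or below 10% in only one of the two runs; inactive = the rest.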
# How the values were obtained:
# [1] = reducers of endogenous Her2 protein level, primary screen, SKBR3 breast tumor cells, AlphaScreen, ATP viability (AID 461;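 active = Her2 level under about 52% in both replicate screens, with viability over 70% of control, limit read from the data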;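 as to Her2 level: lower value means less Her2 protein in the cells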;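 as to viability: percent of carrier control wells set as 100% viability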); conditions: 18-24 h, measured here: SKBR3 viability, ATP luminescence, at 10 µM
# [2] = biological target: Receptor tyrosine-protein kinase erbB-2 (Homo sapiens) (UniProt P04626); assay: as above; conditions: 18-24 h, at 10 µM, stronger effect = lower value
# Chain of Receptor tyrosine-protein kinase erbB-2 (Homo sapiens) (P04626 whole entry, looked up): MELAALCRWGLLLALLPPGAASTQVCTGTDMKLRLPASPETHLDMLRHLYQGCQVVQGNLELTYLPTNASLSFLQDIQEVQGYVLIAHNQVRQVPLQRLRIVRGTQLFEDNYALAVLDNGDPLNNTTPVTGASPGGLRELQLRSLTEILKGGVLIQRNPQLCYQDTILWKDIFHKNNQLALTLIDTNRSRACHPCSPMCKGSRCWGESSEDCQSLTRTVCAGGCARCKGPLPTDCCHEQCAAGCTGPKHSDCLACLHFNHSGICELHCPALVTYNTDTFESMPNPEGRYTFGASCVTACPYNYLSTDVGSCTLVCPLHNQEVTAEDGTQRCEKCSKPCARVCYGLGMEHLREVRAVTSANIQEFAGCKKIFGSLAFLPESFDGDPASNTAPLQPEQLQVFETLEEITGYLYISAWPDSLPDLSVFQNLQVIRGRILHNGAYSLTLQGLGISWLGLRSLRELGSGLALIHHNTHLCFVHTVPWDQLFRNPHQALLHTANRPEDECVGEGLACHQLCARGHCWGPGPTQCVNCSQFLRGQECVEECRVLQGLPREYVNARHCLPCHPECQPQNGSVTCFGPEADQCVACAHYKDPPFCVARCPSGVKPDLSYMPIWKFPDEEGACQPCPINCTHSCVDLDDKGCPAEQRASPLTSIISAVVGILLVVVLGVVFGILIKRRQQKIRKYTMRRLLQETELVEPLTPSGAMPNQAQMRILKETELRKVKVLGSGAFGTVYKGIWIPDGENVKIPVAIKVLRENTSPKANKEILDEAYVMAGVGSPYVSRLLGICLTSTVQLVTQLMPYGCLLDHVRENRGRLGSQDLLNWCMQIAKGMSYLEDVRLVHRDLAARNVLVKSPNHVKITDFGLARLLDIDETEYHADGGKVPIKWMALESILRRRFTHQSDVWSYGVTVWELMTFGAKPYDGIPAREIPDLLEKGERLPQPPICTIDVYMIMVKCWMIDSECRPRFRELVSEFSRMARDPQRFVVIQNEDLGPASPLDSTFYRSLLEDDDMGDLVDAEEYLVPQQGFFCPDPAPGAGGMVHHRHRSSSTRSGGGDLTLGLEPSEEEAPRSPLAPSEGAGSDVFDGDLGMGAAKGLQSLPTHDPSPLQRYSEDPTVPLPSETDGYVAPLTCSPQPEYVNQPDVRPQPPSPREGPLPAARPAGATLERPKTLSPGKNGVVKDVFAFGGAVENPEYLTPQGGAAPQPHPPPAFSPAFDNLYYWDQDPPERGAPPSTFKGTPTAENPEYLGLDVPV
# [3] = SK-BR-3 cell growth inhibitors, pilot screen, 24 h, human (AID 572); conditions: SK-BR-3 viability, CellTiter-Glo luminescence, at 10 µM, stronger effect = lower value;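 also: compound exposure lasted between 18 and 24 h rather than exactly 24 h; 100% = carrier-treated control wells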
# [4] = HUVEC growth inhibition – cell-based, human, primary screen (AID 575;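 active = viability at or below 30% in both replicate assays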;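 also: 100% = median of untreated cell wells with 0.1% DMSO on each plate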); conditions: HUVEC proliferation, CellTiter-Glo luminescence, 72 h; at 10 µM; stronger effect = lower value
# How it was run: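 Test system: primary human umbilical vein endothelial cells. Quantity: 1250 cells/well. Compound: single 10 µM dose, 0.1% DMSO, from 5x medium stock. Timing: 72 h treatment at 37 °C. Detection: ATP-based CellTiter-Glo luminescent read. Benchmarks: vehicle and MePR control wells. Format: 384-well plates coated with collagen.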
# [5] = growth inhibitors of H69AR lung tumor, primary screen, human, duplicate replicates (AID 580;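 active = viability at or under a set limit in both replicates, limit being median viability minus 3 SD, cut at about 48% in these data, passing the limit was not always enough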;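 also: 100% = mean luminescence of untreated wells and 0% = no signal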); conditions: H69AR lung tumor cells viability, ATP luminescence, 72 h; at 10 µM; stronger effect = lower value
# [6] = reversal of MRP1-mediated doxorubicin resistance, pilot screen, H69AR cells, doxorubicin co-treatment (AID 601;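 active = viability loss from added drug above about 55%, and viability with drug at most 40%, in both replicates, limit read from the data, passing the limit was not always enough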); conditions: CellTiter-Glo, 72 h, at 10 µM; for differential viability (reversal): stronger effect = higher value
# [7] = 384-well plate pilot, post-Golgi transport modulator project, inhibition of yeast transport mutant growth (AID 636; in the data active = inhibition above about 31%); conditions: absorbance 615 nm, about 18 h, stronger effect = higher value
# [8] = growth suppression of yeast trafficking mutant, preliminary HTS, modulators of trafficking downstream of Golgi apparatus project, 1536-format plate, OD 615 nm (AID 637; in the data active = inhibition above about 30%); conditions: yeast transport mutant growth, absorbance 615 nm, 18 h; stronger effect = higher value
# [9] = H69AR cells + 2 uM doxorubicin, measured here: viability with 2 uM doxorubicin, stronger effect = lower value
# [10] = H69AR cells, compound alone cytotoxicity
SMILES,viability [1],Her2 level [2],viability [3],viability [4],viability [5],differential viability (reversal) ([6]; H69AR cells + 2 uM doxorubicin),"viability [6, 9]","viability [6, 10]",inhibition [7],inhibition [8]
CCC1CCCCN1C(=O)Cn1c(C(=O)OC)cc2sc(Cl)cc21 (stereo not given),76.5%,103% (inactive),76.5% (inactive),89.2% (inactive),71.4% (inactive),-17% (inactive),88.4%,71.4%,-0.64% (inactive),-0.67% (inactive)
O=C(CSc1ncnc2c1oc1ccccc12)Nc1ccccc1C(F)(F)F,118%,126% (inactive),118% (inactive),86.8% (inactive),95.8% (inactive),8.15% (inactive),87.6%,95.8%,-5.6% (inactive),-2% (inactive)
Cc1cccc2cc(CN(CCCO)C(=O)Nc3ccc(Cl)cc3)c(=O)[nH]c12,74%,69.5% (inactive),74% (inactive),67.9% (inactive),77.1% (inactive),5.85% (inactive),71.2%,77.1%,-5.32% (inactive),-1.43% (inactive)
CCOC(=O)C1CCCN(C(=O)c2ccc3c(=O)n(CCOC)c(=S)[nH]c3c2)C1 (stereo not given),94%,83% (inactive),94% (inactive),80.6% (inactive),88.6% (inactive),11.5% (inactive),77.1%,88.6%,-4.8% (inactive),-0.33% (inactive)
CCOC(=O)N1CCN(CC(=O)c2c(C)[nH]c3ccccc23)CC1,94%,98% (inactive),94% (inactive),79.9% (inactive),75.2% (inactive),-7.93% (inactive),83.1%,75.2%,-5.41% (inactive),-3.93% (inactive)
COc1cc(NC(=O)C2CC(c3cccc(OC)c3OC)=NO2)cc(OC)c1OC (stereo not given),83%,99% (inactive),83% (inactive),54.9% (inactive),27.3% (active),-41.8% (inactive),69.1%,27.3%,6.84% (inactive),-4.18% (inactive)
O=C(CCCC(=O)N(CC(=O)NC1CCCCC1)Cc1ccc2c(c1)OCO2)Nc1ccccn1,102%,97.5% (inactive),102% (inactive),101% (inactive),92.3% (inactive),10.4% (inactive),81.9%,92.3%,-6.18% (inactive),0.32% (inactive)
COc1ccc(CC(NC(C)=O)C(=O)NC2CCN(c3nc(C)cc(C)c3C#N)CC2)c(OC)c1 (stereo not given),102%,100% (inactive),102% (inactive),117% (inactive),104% (inactive),-0.69% (inactive),105%,104%,-0.41% (inactive),2.17% (inactive)
Cc1ccc(-n2nc(C(=O)N3CCN(C)CC3)c3c4ccccc4n(C)c3c2=O)cc1,90.5%,80% (inactive),90.5% (inactive),99.9% (inactive),96.8% (inactive),2.81% (inactive),93.9%,96.8%,-1.97% (inactive),-1.61% (inactive)
N#C/C(=C(/O)CN1CCOCC1)c1nc2ccccc2s1,89.5%,145% (inactive),89.5% (inactive),99.3% (inactive),106% (inactive),5.77% (inactive),100%,106%,2.73% (inactive),-13.8% (inactive)
O=C(O)CCCC(=O)NCCc1ccncc1,98%,89% (inactive),98% (inactive),97% (inactive),107% (inactive),7.97% (inactive),98.5%,107%,-1.84% (inactive),-1.27% (inactive)
CCOC(=O)C1=C(CC)Nc2ccccc2N=C1NC(=O)Cn1cnc2ccccc2c1=O,96%,80.5% (inactive),96% (inactive),97.1% (inactive),103% (inactive),20.2% (inactive),82.3%,103%,-5.07% (inactive),2.9% (inactive)
CC(C)(C)OC(=O)NCCc1nnc(SCC(=O)c2ccc(Cl)cc2)o1,97.5%,106% (inactive),97.5% (inactive),93.1% (inactive),105% (inactive),13% (inactive),92.4%,105%,-0.78% (inactive),-3.83% (inactive)
CCOCCCNC(=O)c1c[nH]c2ccc(S(=O)(=O)Nc3cccc(OC)c3)cc2c1=O,108%,106% (inactive),108% (inactive),83.4% (inactive),99.9% (inactive),6.57% (inactive),93.3%,99.9%,-5.66% (inactive),-8.71% (inactive)
COc1ccc(Oc2nc(Oc3ccc(OC)cc3)nc(Oc3ccc(OC)cc3)n2)cc1,104%,102% (inactive),104% (inactive),95.6% (inactive),94.6% (inactive),6.92% (inactive),87.7%,94.6%,-0.93% (inactive),-5.81% (inactive)
CC(=O)N1C(=O)N(C)C2C1N(C(C)=O)C(=O)N2C (stereo not given),125%,104% (inactive),125% (inactive),92.4% (inactive),93.5% (inactive),-1.64% (inactive),95.1%,93.5%,-1.18% (inactive),-6.45% (inactive)

SMILES,viability [1],Her2 level [2],viability [3],viability [4],viability [5],differential viability (reversal) ([6]; H69AR cells + 2 uM doxorubicin),"viability [6, 9]","viability [6, 10]",inhibition [7],inhibition [8]
COCCNC(=O)CN1CCN(C(c2ccccc2)c2ccccc2)CC1,86%,117% (inactive),86% (inactive),84.3% (inactive),93.1% (inactive),0.91% (inactive),92.2%,93.1%,-0.39% (inactive),-5.08% (inactive)
O=C(NCC1CCCO1)C1CCCN(Cc2cnn(-c3ccccc3)c2-n2cccc2)C1 (stereo not given),83.5%,124% (inactive),83.5% (inactive),83.4% (inactive),85.2% (inactive),40.7% (inactive),44.5%,85.2%,-1.45% (inactive),-8.33% (inactive)
O=C(c1cccc2ccccc12)N1CCC(N2CCN(c3ccccc3)CC2)CC1,84%,90.5% (inactive),84% (inactive),81.7% (inactive),88% (inactive),-4% (inactive),92%,88%,-1.97% (inactive),-4.43% (inactive)
CC(C)(C)C(=O)Cn1c[n+](N)cn1,103%,86% (inactive),103% (inactive),86.1% (inactive),96.9% (inactive),4.54% (inactive),92.4%,96.9%,-4.67% (inactive),0.49% (inactive)
Cc1ccc(-n2nc(-c3cccs3)cc2C(=O)NCC2CCCO2)c(C)c1 (stereo not given),122%,100% (inactive),122% (inactive),71.3% (inactive),86.5% (inactive),-14% (inactive),100%,86.5%,-4.67% (inactive),-6.72% (inactive)
CCOC(=O)c1oc2cccc(OC(C)=O)c2c1C,106%,82% (inactive),106% (inactive),89.9% (inactive),85.6% (inactive),-0.89% (inactive),86.5%,85.6%,-5.6% (inactive),3.11% (inactive)
O=C(COC(=O)C1=COCCO1)Nc1ccccc1Oc1ccccc1,113%,95% (inactive),113% (inactive),97.8% (inactive),93.8% (inactive),5.48% (inactive),88.3%,93.8%,-7.37% (inactive),-1.64% (inactive)
O=C(CN(C(=O)CCC(=O)Nc1nccs1)c1ccccc1F)NCC1CCCO1 (stereo not given),110%,104% (inactive),110% (inactive),105% (inactive),100% (inactive),9.81% (inactive),90.4%,100%,-3.33% (inactive),13.1% (inactive)
NC(=O)NC(c1ccccc1)c1ccccc1F (stereo not given),91%,106% (inactive),91% (inactive),91.6% (inactive),105% (inactive),6.78% (inactive),98.3%,105%,-0.51% (inactive),-8% (inactive)
COc1cc(S(=O)(=O)N2CCC(N3CCCCC3)CC2)ccc1-n1cnnn1,92.5%,108% (inactive),92.5% (inactive),98.3% (inactive),98% (inactive),8.69% (inactive),89.3%,98%,-3.78% (inactive),-6.35% (inactive)
COc1cc(S(=O)(=O)N2CCOCC2)ccc1NC(=O)COC(=O)C12CC3CC(CC(C3)C1)C2,92%,73.5% (inactive),92% (inactive),87.2% (inactive),85% (inactive),-11.2% (inactive),96.2%,85%,0.38% (inactive),-11.7% (inactive)
CCn1c(=O)cc(OCC(=O)NC2CCCCC2)c2ccccc21,86%,98.5% (inactive),86% (inactive),91.5% (inactive),87% (inactive),9.56% (inactive),77.5%,87%,-0.77% (inactive),0% (inactive)
Nc1nc2ccccc2n1C(=O)CCc1ccccc1,102%,83.5% (inactive),102% (inactive),44.8% (inactive),48.4% (active),-27.6% (inactive),76.1%,48.4%,-2.11% (inactive),-2.67% (inactive)
O=C1CC(c2ccccc2)n2nc(NC(=O)c3ccccn3)nc2N1 (stereo not given),104%,78% (inactive),104% (inactive),84.3% (inactive),66.2% (inactive),-18.7% (inactive),84.9%,66.2%,-4.59% (inactive),4.6% (inactive)
O=C(CSc1nc2ccccc2c(=O)n1CCC(=O)N1CCCCC1)NCc1ccccc1,102%,80% (inactive),102% (inactive),99.5% (inactive),81.8% (inactive),-13.3% (inactive),95.1%,81.8%,-1.84% (inactive),-2.86% (inactive)
